Measured values published in ChEMBL document CHEMBL1772947, “Discovery and optimization of a novel, selective and brain penetrant M1 positive allosteric modulator (PAM): the development of ML169, an MLPCN probe” (Bioorg Med Chem Lett, 2011).
Activity calls are given as the source filed them. The calls are words filed in the database; no cut-off is given here.

How the values were obtained:
[1] = biological target: T1, Muscarinic acetylcholine receptor M1 (Rattus norvegicus, UniProt P08482); assay: Allosteric modulation at rat M1 receptor expressed in CHO cells by calcium mobilization assay; type: functional, cell-based
T1 sequence (P08482 whole entry): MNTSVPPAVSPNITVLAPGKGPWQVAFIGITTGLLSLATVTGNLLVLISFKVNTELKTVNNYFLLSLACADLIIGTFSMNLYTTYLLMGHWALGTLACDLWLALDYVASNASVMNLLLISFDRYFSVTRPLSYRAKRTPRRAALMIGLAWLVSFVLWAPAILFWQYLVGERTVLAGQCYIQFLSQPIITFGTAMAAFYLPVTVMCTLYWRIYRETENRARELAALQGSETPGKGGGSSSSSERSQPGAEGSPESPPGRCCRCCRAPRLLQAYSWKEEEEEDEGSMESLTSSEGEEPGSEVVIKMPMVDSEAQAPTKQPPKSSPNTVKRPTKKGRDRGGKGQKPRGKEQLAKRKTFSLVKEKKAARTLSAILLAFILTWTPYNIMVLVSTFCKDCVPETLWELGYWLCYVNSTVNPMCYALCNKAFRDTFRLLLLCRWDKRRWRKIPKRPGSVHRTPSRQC

[2] = biological target: T2, Muscarinic acetylcholine receptor M1 (Rattus norvegicus) (UniProt P08482); assay: Allosteric modulation at rat M1 receptor expressed in CHO cells by calcium mobilization assay relative to acetylcholine; type: functional, cell-based; design: concentration or dose not given beside the values
T2 sequence (whole entry): T1 sequence (P08482 whole entry)

[3] = Ratio of AUC in brain to plasma in rat at 10 mg/kg, ip after 1 hr; type: ADME, organism-based; design: dose 10 mg/kg, route intraperitoneal; conditions: brain and plasma
[4] = biological target: T3, Muscarinic acetylcholine receptor M2 (Homo sapiens, UniProt P08172); assay: Agonist activity at M2 receptor; type: functional
T3 sequence (P08172 whole entry): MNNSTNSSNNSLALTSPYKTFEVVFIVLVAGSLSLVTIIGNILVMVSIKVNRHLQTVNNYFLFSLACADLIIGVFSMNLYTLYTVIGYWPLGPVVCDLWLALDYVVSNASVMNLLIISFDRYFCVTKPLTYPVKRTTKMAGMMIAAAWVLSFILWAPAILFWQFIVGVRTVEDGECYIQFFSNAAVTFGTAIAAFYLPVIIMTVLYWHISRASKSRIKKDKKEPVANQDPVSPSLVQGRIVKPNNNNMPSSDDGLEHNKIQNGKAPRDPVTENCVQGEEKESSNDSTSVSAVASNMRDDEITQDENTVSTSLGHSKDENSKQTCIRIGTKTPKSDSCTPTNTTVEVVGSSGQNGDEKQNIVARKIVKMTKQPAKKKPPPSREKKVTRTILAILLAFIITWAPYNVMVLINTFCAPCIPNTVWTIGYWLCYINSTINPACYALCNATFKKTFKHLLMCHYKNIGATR

[5] = biological target: T4, Muscarinic acetylcholine receptor M3 (Homo sapiens, UniProt P20309); assay: Agonist activity at M3 receptor; type: functional
Target sequence in this assay (P20309 whole entry): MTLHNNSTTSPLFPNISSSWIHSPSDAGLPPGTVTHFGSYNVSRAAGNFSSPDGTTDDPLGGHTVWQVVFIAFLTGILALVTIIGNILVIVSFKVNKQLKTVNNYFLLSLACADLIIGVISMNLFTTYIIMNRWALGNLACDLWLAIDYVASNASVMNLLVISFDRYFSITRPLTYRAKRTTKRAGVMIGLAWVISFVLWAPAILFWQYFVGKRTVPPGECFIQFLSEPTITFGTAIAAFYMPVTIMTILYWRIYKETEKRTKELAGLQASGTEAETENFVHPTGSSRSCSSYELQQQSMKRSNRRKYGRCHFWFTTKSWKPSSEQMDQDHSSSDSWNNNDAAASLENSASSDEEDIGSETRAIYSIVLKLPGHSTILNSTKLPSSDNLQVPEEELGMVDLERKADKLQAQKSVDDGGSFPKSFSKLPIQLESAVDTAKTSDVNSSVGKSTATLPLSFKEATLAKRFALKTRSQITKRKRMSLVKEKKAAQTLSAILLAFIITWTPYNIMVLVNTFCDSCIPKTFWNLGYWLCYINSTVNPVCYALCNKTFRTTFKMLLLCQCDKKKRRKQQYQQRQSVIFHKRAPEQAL

[6] = biological target: T5, Muscarinic acetylcholine receptor M4 (Homo sapiens, UniProt P08173); assay: Agonist activity at M4 receptor; type: functional
T5 sequence (P08173 whole entry): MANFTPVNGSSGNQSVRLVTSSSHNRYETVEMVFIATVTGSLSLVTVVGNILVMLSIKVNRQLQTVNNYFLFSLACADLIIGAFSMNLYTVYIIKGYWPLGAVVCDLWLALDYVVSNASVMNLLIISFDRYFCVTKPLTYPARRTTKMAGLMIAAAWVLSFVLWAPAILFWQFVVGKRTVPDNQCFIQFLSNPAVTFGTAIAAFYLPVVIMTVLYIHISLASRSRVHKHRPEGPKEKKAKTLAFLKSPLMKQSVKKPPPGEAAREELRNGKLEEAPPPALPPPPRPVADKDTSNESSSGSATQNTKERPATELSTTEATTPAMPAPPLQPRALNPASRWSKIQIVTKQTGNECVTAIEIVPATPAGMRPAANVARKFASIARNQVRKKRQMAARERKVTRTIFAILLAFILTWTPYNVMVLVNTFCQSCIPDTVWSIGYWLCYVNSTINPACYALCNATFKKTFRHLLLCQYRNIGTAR

[7] = biological target: T6, Muscarinic acetylcholine receptor M5 (Homo sapiens, UniProt P08912); assay: Agonist activity at M5 receptor; type: functional
T6 sequence (P08912 whole entry): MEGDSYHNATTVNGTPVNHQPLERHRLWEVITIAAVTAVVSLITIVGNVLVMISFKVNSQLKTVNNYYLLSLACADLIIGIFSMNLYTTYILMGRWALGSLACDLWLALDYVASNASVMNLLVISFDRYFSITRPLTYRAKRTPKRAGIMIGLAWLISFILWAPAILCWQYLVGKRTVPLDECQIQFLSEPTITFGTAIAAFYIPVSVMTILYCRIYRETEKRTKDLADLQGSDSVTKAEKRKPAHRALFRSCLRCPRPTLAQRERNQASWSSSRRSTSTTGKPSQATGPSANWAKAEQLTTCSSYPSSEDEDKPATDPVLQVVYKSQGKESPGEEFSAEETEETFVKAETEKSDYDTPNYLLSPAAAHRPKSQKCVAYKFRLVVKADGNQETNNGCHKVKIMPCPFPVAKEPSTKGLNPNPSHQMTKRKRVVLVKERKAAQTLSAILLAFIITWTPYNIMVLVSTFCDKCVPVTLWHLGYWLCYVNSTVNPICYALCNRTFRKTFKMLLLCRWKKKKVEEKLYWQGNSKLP

[8] = biological target: T2, Muscarinic acetylcholine receptor M1 (Rattus norvegicus); assay: Agonist activity at rat M1 receptor expressed in CHO cells assessed as leftward shift in Ach response at 30 uM by calcium mobilization assay; type: functional, cell-based
[9] = biological target: T7, Muscarinic acetylcholine receptor M5 (Homo sapiens) (UniProt P08912); assay: Orthosteric binding affinity to M5 receptor at 10 uM by radioligand binding assay
T7 sequence (whole entry): T6 sequence (P08912 whole entry)
Summary of the method: (§1)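 Radioligand binding panel of 68 GPCRs, ion channels and transporters (Lead Profile screen, run externally), compound tested at 10 μM; read-out as percent activity at each target.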

[10] = biological target: T8, Muscarinic acetylcholine receptor M4 (Homo sapiens) (UniProt P08173); assay: Orthosteric binding affinity to M4 receptor at 10 uM by radioligand binding assay; summary of the method: as §1
T8 sequence (whole entry): T5 sequence (P08173 whole entry)

[11] = biological target: T4, Muscarinic acetylcholine receptor M3; assay: Orthosteric binding affinity to M3 receptor at 10 uM by radioligand binding assay; summary of the method: as §1
Target sequence in this assay (P20309 whole entry, looked up): as the sequence (P20309 whole entry) above

[12] = biological target: T9, Muscarinic acetylcholine receptor M2 (Homo sapiens) (UniProt P08172); assay: Orthosteric binding affinity to M2 receptor at 10 uM by radioligand binding assay; summary of the method: as §1
T9 sequence (whole entry): T3 sequence (P08172 whole entry)

[13] = biological target: T2, Muscarinic acetylcholine receptor M1 (Rattus norvegicus); assay: Orthosteric binding affinity to rat M1 receptor at 10 uM by radioligand binding assay; summary of the method: as §1
[14] = Binding affinity to Sodium channel site 2 at 10 uM by radioligand binding assay; summary of the method: as §1
[15] = biological target: Sodium-dependent dopamine transporter (Homo sapiens) (UniProt Q01959); assay: Binding affinity to DAT at 10 uM by radioligand binding assay; summary of the method: as §1
Chain of Sodium-dependent dopamine transporter (Homo sapiens) (Q01959 whole entry): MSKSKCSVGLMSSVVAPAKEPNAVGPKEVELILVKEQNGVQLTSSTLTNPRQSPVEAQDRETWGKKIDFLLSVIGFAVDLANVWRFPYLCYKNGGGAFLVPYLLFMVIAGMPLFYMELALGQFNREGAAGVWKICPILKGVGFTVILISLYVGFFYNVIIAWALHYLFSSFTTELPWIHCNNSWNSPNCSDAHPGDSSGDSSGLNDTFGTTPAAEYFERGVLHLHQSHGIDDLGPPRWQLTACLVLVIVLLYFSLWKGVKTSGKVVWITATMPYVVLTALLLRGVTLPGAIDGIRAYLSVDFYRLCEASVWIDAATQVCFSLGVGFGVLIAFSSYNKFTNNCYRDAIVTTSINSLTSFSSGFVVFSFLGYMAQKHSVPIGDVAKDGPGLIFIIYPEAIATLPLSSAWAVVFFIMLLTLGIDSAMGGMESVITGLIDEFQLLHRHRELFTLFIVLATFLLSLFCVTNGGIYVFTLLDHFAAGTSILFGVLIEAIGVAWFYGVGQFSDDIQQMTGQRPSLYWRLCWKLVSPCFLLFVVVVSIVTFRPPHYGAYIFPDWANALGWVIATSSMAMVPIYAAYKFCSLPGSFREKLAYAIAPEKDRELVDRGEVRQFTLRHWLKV

An EC50 [1] of 4.4 µM and an Activity [2] of 103% were found for `Cc1cc(NC(=O)CS(=O)(=O)c2cn(Cc3cccc(-c4cn[nH]c4)c3F)c3ccccc23)no1` in this work.
A Kp at 1 h [3] of 0.1 was found for `Cn1cc(-c2ccc(CN3C(=O)C(=O)c4ccccc43)c(F)c2)cn1` in this work.
With `Cc1cc(NC(=O)CS(=O)(=O)c2cn(Cc3ccc(F)c(Cl)c3)c3ccccc23)no1` the EC50 [1] was > 10 µM.
In the case of `COc1ccc(Cn2cc(S(=O)(=O)CC(=O)Nc3cc(C)on3)c3ccccc32)cc1`, the EC50 [1] is reported as > 10 µM.
In the case of `Cc1cc(NC(=O)CS(=O)(=O)c2cn(Cc3cc(Br)cc(Br)c3)c3ccccc23)no1`, the EC50 [1] is reported as > 10 µM.
An Activity [2] of 90% was found for `Cc1cc(NC(=O)CS(=O)(=O)c2cn(Cc3cccc(-c4cn[nH]c4)c3)c3ccccc23)no1` in this work.
For `Cc1cc(NC(=O)CS(=O)(=O)c2cn(Cc3ccc(OC(F)(F)F)cc3)c3ccccc23)no1`, the EC50 [1] was > 10 µM.
With `Cc1cc(NC(=O)CS(=O)(=O)c2cn(Cc3cccc(-c4ccccc4)c3)c3ccccc23)no1` the EC50 [1] was > 10 µM.
With `Cc1cc(NC(=O)CS(=O)(=O)c2cn(Cc3cccc(C#N)c3)c3ccccc23)no1` the EC50 [1] was > 10 µM.
In the case of `Cc1cc(NC(=O)CS(=O)(=O)c2cn(Cc3ccccc3Cl)c3ccccc23)no1`, the EC50 [1] is reported as 9.71 µM, the EC50 [4] is reported as > 30 µM and the EC50 [5] is reported as > 30 µM. For the same compound, the EC50 [6] was > 30 µM and the EC50 [7] was > 30 µM.
For `COc1ccccc1Cn1cc(S(=O)(=O)CC(=O)Nc2cc(C)on2)c2ccccc21`, the EC50 [1] was > 10 µM.
An EC50 [1] of 3.07 µM and an Activity [2] of 96% were found for `Cc1cc(NC(=O)CS(=O)(=O)c2cn(Cc3cc(-c4cn[nH]c4)ccc3F)c3ccccc23)no1` in this work.
In the case of `CCC(C)n1cc(-c2cccc(Cn3cc(S(=O)(=O)CC(=O)Nc4cc(C)on4)c4ccccc43)c2)cn1` (configuration not stated), the EC50 [1] is reported as > 10 µM.
For `Cc1cc(NC(=O)CS(=O)(=O)c2cn(Cc3cccc(Br)c3F)c3ccccc23)no1`, the EC50 [1] was > 10 µM.
An EC50 [1] of 3.21 µM and an Activity [2] of 102% were found for `Cc1cc(NC(=O)CS(=O)(=O)c2cn(Cc3cccc(-c4cnn(C)c4)c3)c3ccccc23)no1` in this work.
For `Cc1cc(NC(=O)CS(=O)(=O)c2cn(Cc3cccc(-c4ccc(N5CCCC5)nc4)c3)c3ccccc23)no1`, the EC50 [1] was > 10 µM.
For `Cc1cc(NC(=O)CS(=O)(=O)c2cn(Cc3ccc(C(F)(F)F)cc3)c3ccccc23)no1`, the EC50 [1] was > 10 µM.
In the case of `Cc1cc(NC(=O)CS(=O)(=O)c2cn(Cc3cccc(-c4ccc(Cl)nc4)c3)c3ccccc23)no1`, the EC50 [1] is reported as > 10 µM.
With `Cc1cc(NC(=O)CS(=O)(=O)c2cn(Cc3ccc(Cl)c(Cl)c3)c3ccccc23)no1` the EC50 [1] was > 10 µM.
For `Cc1cc(NC(=O)CS(=O)(=O)c2cn(Cc3ccccc3F)c3ccccc23)no1`, the EC50 [1] was > 10 µM.
A fold change (FC) [8] of 98 and an Activity [2] of 102% were found for `Cc1cc(NC(=O)CS(=O)(=O)c2cn(Cc3cccc(-c4cn[nH]c4)c3)c3cc(F)cc(F)c23)no1` in this work.
For `Cc1cc(NC(=O)CS(=O)(=O)c2cn(Cc3ccc(F)cc3Br)c3ccccc23)no1`, the EC50 [1] was > 10 µM.
In the case of `Cc1cc(NC(=O)CS(=O)(=O)c2cn(Cc3cccc(C(F)(F)F)c3)c3ccccc23)no1`, the EC50 [1] is reported as > 10 µM.
With `Cc1cc(NC(=O)CS(=O)(=O)c2cn(Cc3ccc(F)cc3F)c3ccccc23)no1` the EC50 [1] was > 10 µM.
With `Cc1cc(NC(=O)CS(=O)(=O)c2cn(Cc3ccc(F)c(-c4cn[nH]c4)c3)c3ccccc23)no1` the EC50 [1] was > 10 µM.
An Activity [2] of 96% was found for `Cc1cc(NC(=O)CS(=O)(=O)c2cn(Cc3cccc(Cl)c3)c3ccccc23)no1` in this work.
An Activity [2] of 56% was found for `Cc1cc(NC(=O)CS(=O)(=O)c2cn(Cc3cccc(Cl)c3F)c3ccccc23)no1` in this work.
An Activity [2] of 91% was found for `Cc1cc(NC(=O)CS(=O)(=O)c2cn(Cc3cccc(Br)c3)c3ccccc23)no1` in this work.
An Activity [2] of 79% was found for `COc1cccc(Cn2cc(S(=O)(=O)CC(=O)Nc3cc(C)on3)c3ccccc32)c1` in this work.
An Activity [2] of 103% was found for `Cc1cc(NC(=O)CS(=O)(=O)c2cn(Cc3cccc(Br)c3)c3cc(F)cc(F)c23)no1` in this work.
For `Cc1cc(NC(=O)CS(=O)(=O)c2cn(Cc3cc(Br)ccc3F)c3ccccc23)no1`, the Kp at 1 h [3] was 0.32, the Activity [9] was “inactive” and the Activity [10] was “inactive”. For the same compound, the Activity [11] was “inactive”, the Activity [12] was “inactive” and the Activity [13] was “inactive”. For the same compound, the Activity [14] was 83%, the Activity [15] was 83% and the fold change (FC) [8] was 49. For the same compound, the Activity [2] was 84%.
With `Cc1cc(NC(=O)CS(=O)(=O)c2cn(Cc3ccc(Cl)cc3)c3ccccc23)no1` the EC50 [1] was > 10 µM.
With `Cc1cc(NC(=O)CS(=O)(=O)c2cn(Cc3cccc(-c4ccc(N5CCNCC5)nc4)c3)c3ccccc23)no1` the EC50 [1] was > 10 µM.
In the case of `Cc1cc(NC(=O)CS(=O)(=O)c2cn(Cc3cccc(-c4ccc(N5CCOCC5)nc4)c3)c3ccccc23)no1`, the EC50 [1] is reported as > 10 µM.
In the case of `Cc1cc(NC(=O)CS(=O)(=O)c2cn(Cc3ccc(F)c(Br)c3)c3ccccc23)no1`, the EC50 [1] is reported as > 10 µM.
